A short description of data set [1]: Displacement of [125I]DMIC from amyloid beta (1 to 42) peptide. Put shortly: (§1)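 Aβ(1-42) aggregated at 0.25 mg/mL in 10 mM sodium phosphate, 1 mM EDTA, pH 7.4, 37 °C for 42 h with gentle constant shaking. Competition against [125I]DMIC. Bound and free separated by GF/B filtration, filter radioactivity read by γ counter. IC50 from displacement curves of three independent experiments, Ki by Cheng-Prusoff.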
On the technique in general: Displacement assays read how much labelled ligand stays bound in the presence of the test substance.

Data set [2] has as its system Amyloid-beta precursor protein (Homo sapiens), P05067 [K670N,M671L]. Put plainly: Binding affinity to human recombinant APP695 K670N and M671L Swedish double mutant plaques expressed in Tg2576 mouse brain at 100 uM after 10 mins by amyloid beta-protein immunohistostaining. The method in brief:
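Female Tg2576 and age-matched wild-type mice, 20 months old; brains frozen on dry ice, cut into 10 μm serial sections. Slides incubated 10 min with 100 μM compound in 50% EtOH, washed twice 3 min in 50% EtOH, fluorescence read with excitation 450-490 nm and 520 nm long-pass. Adjacent sections immunostained for Aβ with DAB.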

In data set [3] the target is Amyloid-beta precursor protein (Homo sapiens) (UniProt P05067). Kind of data set: Binding affinity to beta amyloid plaques in human Alzheimer's disease patient brain at 54 uCi/200 uL by autoradiography. The conditions noted are these: tested as the 18F-labelled form.
Data set [4] has as its system Blood. Put plainly: Biodistribution in normal ddY mouse blood at 3.7 MBq, iv after 2 mins. The following applies: in vivo. In kind it is ADME, organism-based. Put shortly: (§2)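 Tracer (3.7 MBq) in 100 μL saline with 10% EtOH and 1 mg/mL ascorbic acid, injected into tail vein of 5-week-old ddY mice (22-25 g). Groups of five killed at each time; organs removed, weighed, radioactivity γ-counted and expressed as % injected dose per gram, mean ± SD of 4-5 mice.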

Data set [5] relates to Blood. Put plainly: Biodistribution in normal ddY mouse blood at 3.7 MBq, iv after 10 mins. The following applies: in vivo. It counts as ADME, organism-based. The method in brief: as §2
In data set [6] the test system is Blood. Kind of data set: Biodistribution in normal ddY mouse blood at 3.7 MBq, iv after 30 mins. It counts as ADME, organism-based. The following applies: in vivo, 0.5 h. The method in brief:
as §2

In data set [7] the test system is Blood. Kind of data set: Biodistribution in normal ddY mouse blood at 3.7 MBq, iv after 60 mins. It counts as ADME, organism-based. The following applies: in vivo, 1 h. Put shortly: as §2
In data set [8] the test system is Brain. Kind of data set: Biodistribution in normal ddY mouse brain at 3.7 MBq, iv after 2 mins. The conditions noted are these: in vivo. It counts as ADME, organism-based. Put shortly:
as §2

The test system of data set [9] is Brain. Kind of data set: Biodistribution in normal ddY mouse brain at 3.7 MBq, iv after 10 mins. In kind it is ADME, organism-based. The conditions noted are these: in vivo. The method in brief:
as §2

Data set [10] relates to Brain. Kind of data set: Biodistribution in normal ddY mouse brain at 3.7 MBq, iv after 30 mins. It counts as ADME, organism-based. The conditions noted are these: in vivo, 0.5 h. The method in brief: as §2
Data set [11] relates to Brain. Put plainly: Biodistribution in normal ddY mouse brain at 3.7 MBq, iv after 60 mins. In kind it is ADME, organism-based. The conditions noted are these: in vivo, 1 h. The method in brief: as §2
Data set [12] concerns Bone. Put plainly: Biodistribution in normal ddY mouse bone at 3.7 MBq, iv after 2 mins. It counts as ADME, organism-based, Bone element. The following applies: in vivo. The method in brief: as §2
Data set [13] concerns Bone. Put plainly: Biodistribution in normal ddY mouse bone at 3.7 MBq, iv after 10 mins. The conditions noted are these: in vivo. It counts as ADME, organism-based, Bone element. The method in brief:
as §2

The test system of data set [14] is Bone. Put plainly: Biodistribution in normal ddY mouse bone at 3.7 MBq, iv after 30 mins. In kind it is ADME, organism-based, Bone element. The following applies: in vivo, 0.5 h. The method in brief: as §2
For data set [15], the system named is Bone. Put plainly: Biodistribution in normal ddY mouse bone at 3.7 MBq, iv after 60 mins. It counts as ADME, organism-based, Bone element. The conditions noted are these: in vivo, 1 h. The method in brief: as §2
The nature of data set [16]: Binding affinity to amyloid beta (1 to 42) peptide. Put shortly:
as §1

Activity calls are given as the source filed them. The calls are words filed in the database; no cut-off is given here.

For 20 molecules, Ki, Activity and Drug uptake results are on record in ChEMBL document CHEMBL1155231, “Fluoro-pegylated chalcones as positron emission tomography probes for in vivo imaging of beta-amyloid plaques in Alzheimer's disease” (J Med Chem, 2009).

By Ki is commonly meant a measure of affinity in units of concentration, obtained from inhibition or displacement. Lower therefore signals a stronger hold on the target.

In data set [1], `Nc1ccc(/C=C/C(=O)c2ccc(OCCOCCOCCF)cc2)cc1` registered a Ki of 790 nM.

Turning to `Nc1ccc(/C=C/C(=O)c2ccc(OCCF)cc2)cc1`, in [1], the Ki was 679 nM.

Take `CN(C)c1ccc(/C=C/C(=O)c2ccc(OCCOCCOCCF)cc2)cc1`: the Ki in [1] amounted to 38.9 nM. For the same molecule, the result in data set [2] and in data set [3] was Active.

Turning to `CN([11CH3])c1ccc(/C=C/C(=O)c2ccc(OCCOCCOCCF)cc2)cc1`, the Drug uptake in the data set on Blood [4] amounted to 2.44 % ID/g; in the data set on Blood [5] it was 1.52 % ID/g; in the data set on Blood [6] it was 1.01 % ID/g; in the data set on Blood [7], 0.68 % ID/g; in the data set on Brain [8], 4.31 % ID/g; with Brain [9], 1.38 % ID/g. The Drug uptake stood at 0.64 % ID/g in the data set with Brain [10] and 0.35 % ID/g with Brain [11].

Regarding `CN([11CH3])c1ccc(/C=C/C(=O)c2ccc(OCCOCCF)cc2)cc1`, the Drug uptake in the data set on Blood [4] was determined as 3.48 % ID/g; in the data set on Blood [5], 2.28 % ID/g; with Blood [6], 2.54 % ID/g; in the data set with Blood [7], 1.44 % ID/g; with Brain [8], 4.73 % ID/g; with Brain [9], 2.23 % ID/g. Further, the Drug uptake in the data set on Brain [10] is 1.14 % ID/g; with Brain [11] it was 1 % ID/g.

For `CN(C)c1ccc(/C=C/C(=O)c2ccc(OCCF)cc2)cc1`, in data set [1], affinity was put at a Ki of 45.7 nM.

In the case of `CN(C)c1ccc(/C=C/C(=O)c2ccc(F)cc2)cc1`, in data set [1], the Ki came to 49.8 nM.

In turn, `CNc1ccc(/C=C/C(=O)c2ccc(OCCF)cc2)cc1` gave a Ki in [1] of 197 nM.

As to `CN(C)c1ccc(/C=C/C(=O)c2ccc(I)cc2)cc1`, the Ki in data set [1] came out at 13.1 nM.

`CNc1ccc(/C=C/C(=O)c2ccc(OCCOCCF)cc2)cc1` returned a Ki in [1] of 216 nM.

`CN([11CH3])c1ccc(/C=C/C(=O)c2ccc(OCCF)cc2)cc1`: the Drug uptake with Blood [4] is given as 3.65 % ID/g; in the data set on Blood [5], 2.73 % ID/g; in the data set with Blood [6], 2.12 % ID/g; with Blood [7] it was 2.22 % ID/g; with Brain [8], 6.01 % ID/g; in the data set on Brain [9], 3.24 % ID/g. For the same molecule, the Drug uptake with Brain [10] amounted to 2.57 % ID/g; in the data set with Brain [11], 2.26 % ID/g.

In the case of `CN(C)c1ccc(/C=C/C(=O)c2ccc(OCCOCCOCC[18F])cc2)cc1`, the Drug uptake worked out at 2.09 % ID/g with Blood [4]; 1.94 % ID/g with Blood [5]; 2.35 % ID/g with Blood [6]; 1.87 % ID/g in the data set with Blood [7]; 3.48 % ID/g in the data set with Brain [8]; 1.52 % ID/g in the data set with Brain [9]. Also, the Drug uptake in the data set on Brain [10] was 1.08 % ID/g; in the data set on Brain [11] it was 1.07 % ID/g; in the data set on Bone [12], 1.8 % ID/g; with Bone [13] it was 1.76 % ID/g; with Bone [14], 2.98 % ID/g; in the data set with Bone [15] it was 3.58 % ID/g.

`CN(C)c1ccc(/C=C/C(=O)c2ccc(OCCOCCF)cc2)cc1` came in with a Ki in data set [1] of 20 nM. This counts as double-digit nanomolar.

The molecule `CNc1ccc(/C=C/C(=O)c2ccc(OCCOCCOCCF)cc2)cc1` yielded a Ki in [1] of 471 nM. Compared with the last molecule, the Ki is about 24-fold higher.

Turning to `CNc1ccc(/C=C/C(=O)c2ccc(F)cc2)cc1`, in [1], the affinity corresponds to a Ki of 234 nM.

On to `Nc1ccc(/C=C/C(=O)c2ccc(OCCOCCF)cc2)cc1`, for which, in data set [1], the Ki turned out to be 1050 nM.

The molecule `Nc1ccc(/C=C/C(=O)c2ccc(F)cc2)cc1` had a Ki in data set [1] of 663 nM.

In [1], `CN(C)c1ccc(-c2cn3cc(I)ccc3n2)cc1` showed a Ki of 28 nM.

As to `CN([11CH3])c1ccc(/C=C/C(=O)c2ccc(F)cc2)cc1`, the Drug uptake in the data set with Blood [4] came to 2.61 % ID/g; in the data set with Blood [5] it was 1.6 % ID/g; in the data set with Blood [6], 0.39 % ID/g; in the data set with Blood [7] it was 1.4 % ID/g; in the data set on Brain [8], 3.68 % ID/g; with Brain [9], 1.53 % ID/g. The Drug uptake in the data set with Brain [10] and in the data set with Brain [11] was 1.04 % ID/g in each case.

The molecule `CNc1ccc(/C=C/c2ccc(OCCOCCOCC[18F])cc2)cc1` [FLORBETABEN F18] displayed a Ki in data set [16] of 6.7 nM.
